Results published in ChEMBL document CHEMBL4406847, “Tryptoline-based benzothiazoles re-sensitize MRSA to β-lactam antibiotics” (Bioorg Med Chem, 2019).
Converted amounts (≈) assume the structure as drawn. The source made the active and inactive calls. The rule behind the calls is not given here.

Key:
Staphylococcus aureus [1] = test: Potentiation of cefuroxime induced antibacterial activity against methicillin resistant Staphylococcus aureus NR-46411 assessed as minimum resensitizing concentration after 18 hrs by broth microdilution method; format: functional; details: NR-46411, 18 h, read-out: MEC
Outline: (§1)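 Compound titrated with cefuroxime, using the same method as the cefazolin MRC; MRC is the lowest compound concentration preventing overnight growth, in μg/mL.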

Staphylococcus aureus [2] = test: Potentiation of cefuroxime induced antibacterial activity against Staphylococcus aureus ATCC BAA-1683 assessed as minimum resensitizing concentration after 18 hrs by broth microdilution method; format: functional; details: ATCC BAA-1683, 18 h, read-out: MEC
Outline: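 MRSA BAA-1683 grown overnight with cefuroxime plus varying analogue, method as for cefazolin MRC (antibiotic at CLSI breakpoint); MRC = analogue concentration giving no overnight growth; confirmed in triplicate.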

Staphylococcus aureus [3] = test: Potentiation of cefuroxime mediated antibacterial activity against methicillin resistant Staphylococcus aureus NRS100 assessed as minimum resensitizing concentration after 18 hrs by broth microdilution method; format: functional; details: NRS100, 18 h, read-out: MEC; outline: as §1
[4] = (§2) Cytotoxicity against human HeLa cells assessed as cell growth inhibition measured after 24 hrs by Celltiter Glo luminescent assay; format: cell-based; details: HeLa cells
Staphylococcus aureus [5] = test: Potentiation of cefuroxime induced antibacterial activity against methicillin resistant Staphylococcus aureus NRS384 assessed as minimum resensitizing concentration after 18 hrs by broth microdilution method; format: functional; details: NRS384, 18 h, read-out: MEC; outline: as §1
Staphylococcus aureus [6] = test: Potentiation of cefazolin induced antibacterial activity against methicillin resistant Staphylococcus aureus ATCC BAA-44 assessed as minimum resensitizing concentration after 18 hrs by broth microdilution method; format: functional; details: ATCC BAA-44, 18 h, read-out: MEC
Outline: (§3)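 Compound titrated in the presence of cefazolin at its CLSI breakpoint (8 μg/mL); MRC is the compound concentration at which no overnight growth occurs, in μg/mL; confirmed in triplicate.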

Staphylococcus aureus [7] = test: Potentiation of cefazolin induced antibacterial activity against Staphylococcus aureus ATCC BAA-1683 assessed as minimum resensitizing concentration after 18 hrs by broth microdilution method; format: functional; details: ATCC BAA-1683, 18 h, read-out: MEC
Outline: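 MRSA BAA-1683 grown overnight with cefazolin held at its CLSI breakpoint, 8 μg/mL, plus varying analogue; MRC = analogue concentration giving no overnight growth; confirmed in triplicate.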

Staphylococcus aureus [8] = test: Antibacterial activity against methicillin resistant Staphylococcus aureus ATCC BAA-1764 after 18 hrs by broth microdilution method; format: functional; details: ATCC BAA-1764, 18 h
Outline: (§4)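 Compound alone, MIC by standard CLSI broth microdilution; lowest concentration with no growth, reported in μg/mL; confirmed in triplicate.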

Staphylococcus aureus [9] = test: Potentiation of cefuroxime induced antibacterial activity against methicillin resistant Staphylococcus aureus ATCC BAA-1764 assessed as minimum resensitizing concentration after 18 hrs by broth microdilution method; format: functional; details: ATCC BAA-1764, 18 h, read-out: MEC; outline: as §1
Staphylococcus aureus [10] = test: Potentiation of cefazolin induced antibacterial activity against methicillin resistant Staphylococcus aureus NR-46411 assessed as minimum resensitizing concentration after 18 hrs by broth microdilution method; format: functional; details: NR-46411, 18 h, read-out: MEC; outline: as §3
Staphylococcus aureus [11] = test: Potentiation of cefazolin induced antibacterial activity against methicillin resistant Staphylococcus aureus NRS100 assessed as minimum resensitizing concentration after 18 hrs by broth microdilution method; format: functional; details: NRS100, 18 h, read-out: MEC; outline: as §3
Staphylococcus aureus [12] = test: Potentiation of cefazolin induced antibacterial activity against methicillin resistant Staphylococcus aureus NRS384 assessed as minimum resensitizing concentration after 18 hrs by broth microdilution method; format: functional; details: NRS384, 18 h, read-out: MEC; outline: as §3
Staphylococcus aureus [13] = test: Potentiation of cefazolin induced antibacterial activity against methicillin resistant Staphylococcus aureus ATCC BAA-1764 assessed as minimum resensitizing concentration after 18 hrs by broth microdilution method; format: functional; details: ATCC BAA-1764, 18 h, read-out: MEC; outline: as §3
Staphylococcus aureus [14] = test: Antibacterial activity against methicillin resistant Staphylococcus aureus ATCC BAA-44 at 128 to 256 ug/ml after 18 hrs by broth microdilution method; format: functional, organism-based
Staphylococcus aureus [15] = test: Ratio of MIC for antibacterial activity against methicillin resistant Staphylococcus aureus ATCC BAA-44 to MEC for potentiation of cefazolin induced antibacterial activity against methicillin resistant Staphylococcus aureus ATCC BAA-44; format: functional
Outline: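 Compound MIC alone (CLSI broth microdilution) divided by its MRC with cefazolin at the 8 μg/mL breakpoint, both against MRSA BAA-44; each confirmed in triplicate.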

Staphylococcus aureus [16] = test: Antibacterial activity against methicillin resistant Staphylococcus aureus ATCC BAA-44 after 18 hrs by broth microdilution method; format: functional; details: ATCC BAA-44, 18 h; outline: as §4
HeLa = test: as §2; format: cell-based; details: hela, 24 h

Row | SMILES | minimal effective concentration (Staphylococcus aureus [6]) [µg/mL] | Activity (Staphylococcus aureus [14]) | Ratio (Staphylococcus aureus [15]) | MIC (Staphylococcus aureus [16]) [µg/mL] | GI50 (HeLa) [µg/mL] | also measured
1 | Nc1cc(Cl)c2nc(N3CCc4c([nH]c5ccc(Cl)cc45)C3)sc2c1 | 2 | – | – | – | – | minimal effective concentration (Staphylococcus aureus [1]): < 0.25 µg/mL; minimal effective concentration (Staphylococcus aureus [2]): 8 µg/mL; minimal effective concentration (Staphylococcus aureus [3]): 4 µg/mL; GI50 at 24 h [4]: > 100 µg/mL; minimal effective concentration (Staphylococcus aureus [5]): 4 µg/mL; minimal effective concentration (Staphylococcus aureus [7]): 1 µg/mL; MIC (Staphylococcus aureus [8]): > 32 µg/mL; minimal effective concentration (Staphylococcus aureus [9]): 32 µg/mL; minimal effective concentration (Staphylococcus aureus [10]): 0.5 µg/mL; minimal effective concentration (Staphylococcus aureus [11]): 4 µg/mL; minimal effective concentration (Staphylococcus aureus [12]): 4 µg/mL; minimal effective concentration (Staphylococcus aureus [13]): 0.5 µg/mL
2 | CO/N=C(\C(=O)N[C@@H]1C(=O)N2C(C(=O)O)=C(COC(N)=O)CS[C@H]12)c1ccco1 | – | Active | – | – | – | –
3 | Cc1nnc(SCC2=C(C(=O)O)N3C(=O)[C@@H](NC(=O)Cn4cnnn4)[C@H]3SC2)s1 | – | Active | – | – | – | –
4 | Clc1ccc2nc(N3CCc4c([nH]c5ccc(Cl)cc45)C3)sc2c1 | 2 | – | 32 | > 64 | 13.2 (≈ 35.3 µM) | –
5 | O=C(O)C1CN(c2nc3ccc(Cl)cc3s2)Cc2[nH]c3ccc(Cl)cc3c21 (racemic) | 16 | – | 0 | 32 (≈ 76.5 µM) | 65 (≈ 155 µM) | –
6 | FC(F)(F)c1cccc2sc(N3CCc4c([nH]c5ccc(Cl)cc45)C3)nc12 | 1 | – | 32 | > 32 | 8 (≈ 19.6 µM) | –
